11 molecules from ChEMBL document CHEMBL1687689, “Concise syntheses of the abyssinones and discovery of new inhibitors of prostate cancer and MMP-2 expression” (2010) can be followed below.

The source made the active and inactive calls. The rule behind the calls is not given here.

Experiment [1] is described as follows: Cytotoxicity in human PC3M cells assessed as inhibition of cell proliferation after 3 days by MTT assay. The format is functional. The settings on record: PC-3M, 72 h. Put shortly:
(§1)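 Metastatic variant PC3-M human prostate cancer cells in exponential growth exposed 3 days to 0−50 μM of each racemate or enantiomer; viability by MTT, absorbance at 540 nm. CC50 derived from the concentration-response. For the 50 μM readout, absorbance at 72 h compared with untreated cells at the start (t = 0 h).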
A general note: Tetrazolium dyes change colour on reduction, which living cells bring about.

Experiment [2] concerns PC-3M. Kind of experiment: (§2) Cytotoxicity in human PC3M cells assessed as inhibition of cell proliferation upto 50 uM after 3 days by MTT assay. Type of experiment: functional. Put shortly: as §1
A short description of experiment [3]: as §2. Type of experiment: functional, PC-3M. Summed up: as §1
Experiment [4] has as its system PC-3M. Kind of experiment: Inhibition of MMP-2 mRNA expression in human PC3M cells at 3 uM after 3 days by qRT-PCR analysis relative to untreated control. The note with it: 72 h. The format is functional. Background: Quantitative PCR measures a nucleic acid by following its amplification.

The CC50 is the concentration that lowers cell viability or growth by half. By inhibition is commonly meant the percentage by which the read-out fell short of the control. Consider `COc1c(CC=C(C)C)cc(C2CC(=O)c3ccc(O)cc3O2)cc1CC=C(C)C` (racemic), for which the CC50 in experiment [1] turned out to be 33 µM. For the same molecule, the inhibition entry with PC-3M [2] is “Active”. For `CC1(C)C=Cc2cc(C3CC(=O)c4ccc(O)cc4O3)ccc2O1` (racemic), in the experiment with PC-3M [2], the inhibition result is “Active”. Regarding `COc1c(CC=C(C)C)cc([C@@H]2CC(=O)c3ccc(O)cc3O2)cc1CC=C(C)C`, the half-maximal cytotoxic concentration (CC50) in experiment [1] was 12 µM. In addition, the inhibition result in the experiment with PC-3M [2] was “Active”. Further, in experiment [3], the “fold change (FC)” value was 2.

Consider `COc1c(CC=C(C)C)cc([C@H]2CC(=O)c3ccc(O)cc3O2)cc1CC=C(C)C`, for which the CC50 in experiment [1] came to 46 µM. Further, the inhibition entry with PC-3M [2] is “Active”. Taken in the same sequence, the figures for `CC(C)=CCc1cc(C2CC(=O)c3ccc(O)cc3O2)cc2c1OC(C)(C)C=C2` (racemic) were 57 µM and “Active”. In the case of `CC1(C)C=Cc2cc([C@H]3CC(=O)c4ccc(O)cc4O3)ccc2O1`, the inhibition entry with PC-3M [2] was “Active”. Turning to `CC(C)=CCc1cc([C@H]2CC(=O)c3ccc(O)cc3O2)ccc1O`, the inhibition result in the experiment on PC-3M [2] was “Active”. As for `CC(C)=CCc1cc([C@H]2CC(=O)c3ccc(O)cc3O2)cc2c1OC(C)(C)C=C2`, in experiment [1], the CC50 was 42 µM. This molecule had an inhibition at 3 µM in the experiment on PC-3M [4] of 65%. In addition, in the experiment with PC-3M [2], the inhibition result was “Active”. `CC1(C)C=Cc2cc([C@@H]3CC(=O)c4ccc(O)cc4O3)ccc2O1`: the inhibition entry with PC-3M [2] is “Active”. For the molecule `CC(C)=CCc1cc([C@@H]2CC(=O)c3ccc(O)cc3O2)ccc1O`, the inhibition entry with PC-3M [2] is “Active”. The same measure, in the same setting: next, `CC(C)=CCc1cc(C2CC(=O)c3ccc(O)cc3O2)ccc1O` (racemic): “Active”.
